Experimental data reported in ChEMBL document CHEMBL4152391, “Bile Acid Oligomers and Their Combination with Antibiotics To Combat Bacterial Infections” (J Med Chem, 2018).
Converted amounts (≈) assume the structure as drawn. The source made the active and inactive calls. The calls are words filed in the database; no cut-off is given here.

Key:
Staphylococcus aureus [1] = assay: Antibacterial activity against Staphylococcus aureus ATCC 29213 after 18 hrs by broth microdilution method; format: functional, organism-based; details: ATCC 29213, 18 h
Summary of the method: (§1)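 Broth microdilution per CLSI for water-insoluble agents: twofold serial dilutions made in DMSO at 100x final, diluted in Mueller Hinton broth to 1% final DMSO; 5x10^5 cfu/mL bacteria exposed 18 h at 37 °C with positive, growth and sterility controls. MIC = lowest concentration giving complete growth inhibition (turbidity and XTT reduction); IC50 from OD600 dose-response inflection point.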

Candida albicans = assay: Antifungal activity against Candida albicans ATCC 90028 at 30 ug after 24 hrs by agar disk-diffusion method; format: functional; details: ATCC 90028, 24 h, read-out: DIZ
Summary of the method: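 Candida disk diffusion on MHA with 2% glucose and 0.5 µg/mL methylene blue, following CLSI antifungal guidance; paper disks loaded with compound; incubated 37 °C for 24 h; zone of inhibition diameter read.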

Staphylococcus aureus [2] = assay: Potentiation of cefotaxime-induced antibacterial activity against Staphylococcus aureus ATCC 29213 assessed as FICI index at 2 ug/ml after 18 hrs by checkerboard microdilution method relative to control; format: functional
Summary of the method: (§2)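 Checkerboard microdilution: 5x10^5 cfu/mL bacteria exposed to twofold serial dilutions of compound and antibiotic, alone and combined (0.03–32 µg/mL), 18 h at 37 °C. ΣFIC: ≤0.5 synergy; >0.5–1 additive; >1–4 indifferent; >4 antagonism.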

Staphylococcus aureus [3] = assay: Potentiation of amikacin-induced antibacterial activity against Staphylococcus aureus ATCC 29213 assessed as decrease in […] at 2 ug/ml after 18 hrs by checkerboard microdilution method relative to control; format: functional; summary of the method: as §2
Staphylococcus aureus [4] = assay: Potentiation of ciprofloxacin-induced antibacterial activity against Staphylococcus aureus ATCC 29213 assessed as decrease in […] at 2 ug/ml after 18 hrs by checkerboard microdilution method relative to control; format: functional; summary of the method: as §2
Staphylococcus aureus [5] = assay: Potentiation of vancomycin-induced antibacterial activity against Staphylococcus aureus ATCC 29213 assessed as FICI index at 2 ug/ml after 18 hrs by checkerboard microdilution method relative to control; format: functional; summary of the method: as §2
Staphylococcus aureus [6] = assay: Potentiation of amikacin-induced antibacterial activity against Staphylococcus aureus ATCC 29213 assessed as FICI index at 2 ug/ml after 18 hrs by checkerboard microdilution method relative to control; format: functional; summary of the method: as §2
Escherichia coli = assay: Antibacterial activity against Escherichia coli ATCC 25922 at 5 to 100 ug after 18 hrs by agar disk-diffusion method; format: functional, organism-based
Summary of the method: (§3)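 Agar disk diffusion per CLSI: compound loaded on sterile 6 mm paper disks, dried, placed on Mueller Hinton agar lawned with bacteria at McFarland 0.5; cefotaxime positive and DMSO solvent controls; 37 °C for 18 h; zone of inhibition diameter measured to nearest whole mm.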

Pseudomonas aeruginosa = assay: Antibacterial activity against Pseudomonas aeruginosa at 5 to 100 ug after 18 hrs by agar disk-diffusion method; format: functional, organism-based; summary of the method: as §3
Staphylococcus aureus [7] = assay: Potentiation of cefotaxime-induced antibacterial activity against Staphylococcus aureus ATCC 29213 assessed as decrease in cefotaxime MIC at 2 ug/ml after 18 hrs by checkerboard microdilution method relative to control; format: functional; summary of the method: as §2
Staphylococcus aureus [8] = assay: Potentiation of ciprofloxacin-induced antibacterial activity against Staphylococcus aureus ATCC 29213 assessed as FICI index at 2 ug/ml after 18 hrs by checkerboard microdilution method relative to control; format: functional; summary of the method: as §2
Staphylococcus aureus [9] = assay: Antibacterial activity against methicillin/ciprofloxacin-resistant Staphylococcus aureus ATCC 2673 clinical isolate at 5 to 100 ug after 18 hrs by agar disk-diffusion method; format: functional
Summary of the method: (§4)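 CLSI agar disk diffusion: 5 to 100 µg compound loaded on 6 mm sterile paper disks, dried, placed on Mueller Hinton agar lawned with McFarland 0.5 bacterial suspension; cefotaxime positive and DMSO solvent controls run alongside; 18 h at 37 °C, inhibition zone diameter read to nearest whole mm.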

Staphylococcus aureus [10] = assay: Antibacterial activity against Staphylococcus aureus ATCC 29213 assessed as disruption of cell membrane at 0.5 times MIC after 18 hrs by scanning electron microscopic method; format: functional, organism-based
Summary of the method: (§5)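 Bacterial suspension (5x10^5 cfu/mL) exposed to compound at 0.5x and 1x MIC for 18 h at 37 °C alongside untreated control; centrifuged 10,000 rpm 10 min, pellets washed twice in normal saline, then processed for scanning electron microscopy.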

Staphylococcus aureus [11] = assay: Antibacterial activity against methicillin/ciprofloxacin/chloramphenicol-resistant Staphylococcus aureus ATCC 1704 clinical isolate at 5 to 100 ug after 18 hrs by agar disk-diffusion method; format: functional; summary of the method: as §4
Staphylococcus aureus [12] = assay: Antibacterial activity against Staphylococcus aureus ATCC 29213 assessed as bleb formation at 0.5 times MIC after 18 hrs by scanning electron microscopic method; format: functional, organism-based; summary of the method: as §5
HEK293 = assay: Cytotoxicity against HEK293 cells assessed as decrease in cell viability at 1 to 200 uM after 24 hrs by Alamar Blue assay; format: cell-based; details: human, hek293, 24 h
Summary of the method: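 HEK293 cells in DMEM HG, 10% FBS, 1% pen-strep, 37 °C 5% CO2, passage under 30, used at 80% confluency; seeded 1×10^4/well, after 24 h washed and treated 24 h with 1–200 µM in complete medium; alamar blue (0.15 mg/mL) added for 4 h, absorbance 570 and 600 nm; viability relative to untreated cells as 100%.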

Staphylococcus aureus [13] = assay: Antibacterial activity against methicillin/ciprofloxacin/chloramphenicol-resistant Staphylococcus aureus ATCC 1704 clinical isolate after 18 hrs by broth microdilution method; format: functional, organism-based; details: ATCC 1704, 18 h; summary of the method: as §1
Staphylococcus aureus [14] = assay: Potentiation of vancomycin-induced antibacterial activity against Staphylococcus aureus ATCC 29213 assessed as decrease in […] at 2 ug/ml after 18 hrs by checkerboard microdilution method relative to control; format: functional; summary of the method: as §2
Staphylococcus aureus [15] = assay: Antibacterial activity against methicillin/ciprofloxacin-resistant Staphylococcus aureus ATCC 2673 clinical isolate after 18 hrs by broth microdilution method; format: functional, organism-based; details: ATCC 2673, 18 h; summary of the method: as §1
Staphylococcus aureus [16] = assay: Antibacterial activity against Staphylococcus aureus ATCC 29213 at 30 ug after 18 hrs by agar disk-diffusion method; format: functional; details: ATCC 29213, 18 h, read-out: DIZ; summary of the method: as §3
Staphylococcus aureus [17] = assay: Antibacterial activity against Staphylococcus aureus ATCC 29213 assessed as shriveling at 0.5 times MIC after 18 hrs by scanning electron microscopic method; format: functional, organism-based; summary of the method: as §5
Staphylococcus aureus [18] = assay: Antibiofilm activity against Staphylococcus aureus ATCC 29213 after 18 hrs by XTT-menadione assay; format: functional
Summary of the method: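 Biofilms grown 24 h at 37 °C from suspension at OD600 0.1 in tryptic soy broth with 1% glucose, washed twice with saline, exposed 18 h at 37 °C to twofold serial dilutions; growth and sterility controls. Read by XTT (0.5 mg/mL)–menadione (10 µM) in MHB, 1 h dark at 37 °C, absorbance 450 nm; MBIC50 and MBIC100 = 50% and 100% inhibition.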

`C[C@H](CCC(=O)NCCNCCNC(=O)CC[C@@H](C)[C@H]1CC[C@H]2[C@@H]3[C@H](O)C[C@@H]4C[C@H](O)CC[C@]4(C)[C@H]3C[C@H](O)[C@]12C)[C@H]1CC[C@H]2[C@@H]3[C@H](O)C[C@@H]4C[C@H](O)CC[C@]4(C)[C@H]3C[C@H](O)[C@]12C` gave an IC50 (Staphylococcus aureus [1]) of 2.87 µg/mL (≈ 3.25 µM), an MIC (Staphylococcus aureus [1]) of 4 µg/mL (≈ 4.52 µM) and a zone of inhibition at 30 µg/disc (Candida albicans) of 10 mm. The “fractional inhibitory concentration index (FICI)” value (Staphylococcus aureus [2]) was 0.53, the “fold change (FC)” value (Staphylococcus aureus [3]) was 67 and the “fold change (FC)” value (Staphylococcus aureus [4]) was 17. The “fractional inhibitory concentration index (FICI)” value (Staphylococcus aureus [5]) was 1, the “fractional inhibitory concentration index (FICI)” value (Staphylococcus aureus [6]) was 0.51 and the Activity (Escherichia coli) was “inactive”. The Activity (Pseudomonas aeruginosa) was “inactive”, the “fold change (FC)” value (Staphylococcus aureus [7]) was 33 and the “fractional inhibitory concentration index (FICI)” value (Staphylococcus aureus [8]) was 0.56. For the same compound, the “diameter of the inhibition zone (DIZ)” value (Staphylococcus aureus [9]) was 13 mm, the Activity (Staphylococcus aureus [10]) was “Active” and the “diameter of the inhibition zone (DIZ)” value (Staphylococcus aureus [11]) was 13 mm. The Activity (Staphylococcus aureus [12]) was “Active”, the Activity (HEK293) was “Non-Toxic” and the IC50 (Staphylococcus aureus [13]) was 4.36 µg/mL (≈ 4.93 µM). The MIC (Staphylococcus aureus [13]) was 8 µg/mL (≈ 9.05 µM), the “fold change (FC)” value (Staphylococcus aureus [14]) was 2 and the IC50 (Staphylococcus aureus [15]) was 2.18 µg/mL (≈ 2.47 µM). For the same compound, the MIC (Staphylococcus aureus [15]) was 4 µg/mL (≈ 4.52 µM), the zone of inhibition at 30 µg/disc (Staphylococcus aureus [16]) was 14 mm and the Activity (Staphylococcus aureus [17]) was “Active”. It also gave an MBIC100 (Staphylococcus aureus [18]) of 32 µg/mL.
